For one series, the system named is Haemophilus influenzae. The series is described as follows: Minimum inhibitory concentration (MIC) against Haemophilus influenzae by 2-fold microdilution technique. The series is classed as functional. Conditions: Haemophilus influenzae; read-out: MIC. The gist of the method: (§1)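 For each organism, an overnight culture was grown in Mueller-Hinton broth at 37 °C. Twofold microtiter dilutions in Nutrient Broth covered 0.005–125 µg/mL. Each well received about 10^4 organisms, and plates were incubated 18 h at 37 °C. MIC was the lowest concentration giving no visible growth.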
(Broth dilution looks for growth in wells or tubes with falling amounts of substance.)

Series [1] deals with Escherichia coli. Briefly: Protective dose (PD50) against Escherichia coli infected mice. The series is classed as functional. The conditions noted are these: read-out: PD50. The procedure, abridged:
(§2)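 Male Swiss-Webster mice (20 ± 2 g) were challenged intraperitoneally with enough bacteria to kill untreated controls within 72 h. Drug was given orally by gavage twice: at 0 and 2 h after E. coli challenge, or at 1 and 3.5 h after S. pneumoniae challenge. PD50 is the dose in mg/kg per dose that protects 50% of animals.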

The test system of another series is Enterococcus faecalis. Briefly: Minimum inhibitory concentration (MIC) against Streptococcus faecalis by 2-fold microdilution technique. The series is classed as functional. The conditions noted are these: Enterococcus faecalis; read-out: MIC. The procedure, abridged: as §1
In a further series the test system is Staphylococcus aureus. The series is described as follows: Minimum inhibitory concentration (MIC) against Staphylococcus aureus by 2-fold microdilution technique. The series is classed as functional. Conditions: Staphylococcus aureus; read-out: MIC. The gist of the method: as §1
The test system of series [2] is Escherichia coli. The series is described as follows: Minimum inhibitory concentration (MIC) […] against Escherichia coli. It counts as functional. The gist of the method:
as §1

In a further series the test system is Klebsiella pneumoniae. Briefly: Minimum inhibitory concentration (MIC) against Klebsiella pneumoniae by 2-fold microdilution technique. It counts as functional. The procedure, abridged:
as §1

Another series deals with Proteus mirabilis. Briefly: Minimum inhibitory concentration (MIC) against Proteus mirabilis by 2-fold microdilution technique. It counts as functional. The procedure, abridged:
as §1

In the next series the test system is Streptococcus pyogenes. The series is described as follows: Minimum inhibitory concentration (MIC) against Streptococcus pyogenes by 2-fold microdilution technique. It counts as functional. The conditions noted are these: Streptococcus pyogenes; read-out: MIC. The gist of the method:
as §1

Series [3] has as its system Streptococcus pneumoniae. The series is described as follows: Minimum inhibitory concentration (MIC) […] against Streptococcus pneumoniae. It counts as functional. The procedure, abridged: as §1
In series [4] the test system is Escherichia coli. The series is described as follows: Minimum inhibitory concentration (MIC) against Escherichia coli by 2-fold microdilution technique. The series is classed as functional. The procedure, abridged: as §1
Series [5] deals with Streptococcus pneumoniae. Briefly: Minimum inhibitory concentration (MIC) against Streptococcus pneumoniae by 2-fold microdilution technique. The series is classed as functional. Conditions: Streptococcus pneumoniae; read-out: MIC. The procedure, abridged:
as §1

Series [6] deals with Streptococcus pneumoniae. The series is described as follows: Protective dose (PD50) against Streptococcus pneumoniae infected mice. It counts as functional. Conditions: Streptococcus pneumoniae; read-out: PD50. The procedure, abridged:
as §2

Series [7] is described as follows: Cmax was measured in mice after an oral dose of 50 mg/kg. The series is classed as ADME, organism-based. On the set-up: dose 50 mg/kg, route oral. The conditions noted are these: mouse, in vivo. The procedure, abridged:
(§3)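 Male Swiss-Webster mice (20 ± 2 g) were given a single 50 mg/kg oral dose by gavage. Blood concentrations and urine levels were measured by microbiological assay, and urinary recovery was taken over 0–6 h.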

Series [8] has as its system Mus musculus. The series is described as follows: Area under curve(AUC) was measured in mice after oral administration. It counts as ADME, organism-based. On the set-up: concentration or dose not given beside the values; unit not given here. The conditions noted are these: in vivo. The procedure, abridged:
as §3

The species entered for series [9] is Mus musculus. The series is described as follows: Percentage of dose recovered after 0-6 hr in the urine of mice was measured. The series is classed as ADME, organism-based. The conditions noted are these: in vivo. The procedure, abridged:
as §3

The nature of series [10]: Half life was measured. The series is classed as ADME. The gist of the method:
as §3

[11] abbreviates: Escherichia coli, read-out: MIC.
The mark [12] stands for this setting: Klebsiella pneumoniae, read-out: MIC.
Setting [13] is: Proteus mirabilis, read-out: MIC.
The mark [14] stands for this setting: Streptococcus pneumoniae, read-out: MIC.

Values after ≈ are worked out from the molar mass of the structure shown.

With `N[C@@H](C(=O)N[C@@H]1C(=O)N2C(C(=O)O)=C(/C=C/C(F)(F)F)OC[C@H]12)c1ccc(O)cc1`, the MIC in the series with Haemophilus influenzae came to 2 µg/mL (≈ 4.68 µM); in the series with Enterococcus faecalis, 0.13 µg/mL (≈ 0.304 µM); with Staphylococcus aureus it was 0.5 µg/mL (≈ 1.17 µM); in the series on Escherichia coli [2] (setting [11]), 4 µg/mL (≈ 9.36 µM); with Klebsiella pneumoniae (setting [12]), 16 µg/mL (≈ 37.4 µM); in the series on Proteus mirabilis (setting [13]) it was 16 µg/mL (≈ 37.4 µM). The MIC with Streptococcus pyogenes was 0.008 µg/mL (≈ 0.0187 µM); in the series with Streptococcus pneumoniae [3] (setting [14]), 0.016 µg/mL (≈ 0.0374 µM); in the series on Escherichia coli [4] (setting [11]), 4 µg/mL (≈ 9.36 µM); with Streptococcus pneumoniae [5] it was 0.016 µg/mL (≈ 0.0374 µM). For the same molecule, the ED50 was more than 50 mg/kg in the series on Escherichia coli [1] and more than 12.5 mg/kg in the series with Streptococcus pneumoniae [6].
The Cmax is the highest concentration seen after dosing. What is called half-life is how long it takes for the measured level to halve. As for `C=CCC1=C(C(=O)O)N2C(=O)[C@@H](NC(=O)[C@H](N)c3ccc(O)cc3)[C@H]2SC1`, the MIC is 1 µg/mL (≈ 2.57 µM) in the series with Haemophilus influenzae; 18 µg/mL (≈ 46.2 µM) in the series with Enterococcus faecalis; 0.13 µg/mL (≈ 0.334 µM) in the series on Staphylococcus aureus; 4 µg/mL (≈ 10.3 µM) with Klebsiella pneumoniae (setting [12]); 1 µg/mL (≈ 2.57 µM) with Proteus mirabilis (setting [13]); 0.016 µg/mL (≈ 0.0411 µM) in the series with Streptococcus pyogenes. Also, the MIC with Escherichia coli [4] (setting [11]) was determined as 4 µg/mL (≈ 10.3 µM); in the series on Streptococcus pneumoniae [5] it was 0.03 µg/mL (≈ 0.077 µM). For the same molecule, the Cmax in [7] amounted to 45000 ng/mL. In addition, the AUC in the series on Mus musculus [8] turned out to be 41. For the same molecule, in the series filed under Mus musculus [9], the “Urinary recovery (% of dose, 0-6 h)” value came to 79%. The molecule further gave a half-life in [10] of 34 min.
On to `N[C@@H](C(=O)N[C@@H]1C(=O)N2C(C(=O)O)=COC[C@H]12)c1ccc(O)cc1`, for which the MIC stood at 2 µg/mL (≈ 6 µM) in the series with Haemophilus influenzae; 32 µg/mL (≈ 96 µM) in the series on Enterococcus faecalis; 1 µg/mL (≈ 3 µM) with Staphylococcus aureus; 4 µg/mL (≈ 12 µM) with Escherichia coli [2] (setting [11]); 8 µg/mL (≈ 24 µM) with Klebsiella pneumoniae (setting [12]); 4 µg/mL (≈ 12 µM) with Proteus mirabilis (setting [13]). In addition, the MIC in the series with Streptococcus pyogenes stood at 0.25 µg/mL (≈ 0.75 µM); with Streptococcus pneumoniae [3] (setting [14]), 1 µg/mL (≈ 3 µM); in the series with Escherichia coli [4] (setting [11]), 4 µg/mL (≈ 12 µM); in the series with Streptococcus pneumoniae [5] it was 1 µg/mL (≈ 3 µM). In addition, the ED50 is 6.2 mg/kg in the series with Escherichia coli [1] and 33 mg/kg in the series on Streptococcus pneumoniae [6].
For the molecule `C/C=C/C1=C(C(=O)O)N2C(=O)[C@@H](NC(=O)[C@H](N)c3ccc(O)cc3)[C@H]2CO1` (relative stereo), the MIC with Haemophilus influenzae is 2 µg/mL (≈ 5.36 µM); in the series with Enterococcus faecalis it was 1 µg/mL (≈ 2.68 µM); in the series with Staphylococcus aureus, 0.25 µg/mL (≈ 0.67 µM); in the series on Escherichia coli [2] (setting [11]), 2 µg/mL (≈ 5.36 µM); in the series on Klebsiella pneumoniae (setting [12]), 8 µg/mL (≈ 21.4 µM); in the series on Proteus mirabilis (setting [13]), 0.5 µg/mL (≈ 1.34 µM). Moreover, the MIC in the series on Streptococcus pyogenes is 0.016 µg/mL (≈ 0.0429 µM); in the series on Streptococcus pneumoniae [3] (setting [14]), 0.03 µg/mL (≈ 0.0804 µM); in the series with Escherichia coli [4] (setting [11]) it was 2 µg/mL (≈ 5.36 µM); in the series with Streptococcus pneumoniae [5] it was 0.03 µg/mL (≈ 0.0804 µM). In addition, the ED50 in the series on Escherichia coli [1] was more than 50 mg/kg; in the series with Streptococcus pneumoniae [6], 1.8 mg/kg. In addition, the Cmax in series [7] stood at 11000 ng/mL. In the series on Mus musculus [8], the AUC is 30. Also, the “Urinary recovery (% of dose, 0-6 h)” value in the series listed under Mus musculus [9] is given as 5%. The molecule further displayed a half-life in series [10] of 110 min.
As for `C/C=C\C1=C(C(=O)O)N2C(=O)[C@@H](NC(=O)[C@H](N)c3ccc(O)cc3)[C@H]2CO1` (relative stereo), the MIC with Haemophilus influenzae worked out at 2 µg/mL (≈ 5.36 µM); in the series on Enterococcus faecalis, 1 µg/mL (≈ 2.68 µM); with Staphylococcus aureus it was 0.25 µg/mL (≈ 0.67 µM); in the series on Escherichia coli [2] (setting [11]), 2 µg/mL (≈ 5.36 µM); in the series with Klebsiella pneumoniae (setting [12]), 16 µg/mL (≈ 42.9 µM); in the series with Proteus mirabilis (setting [13]) it was 1 µg/mL (≈ 2.68 µM). For the same molecule, the MIC came out at 0.016 µg/mL (≈ 0.0429 µM) with Streptococcus pyogenes, 0.03 µg/mL (≈ 0.0804 µM) with Streptococcus pneumoniae [3] (setting [14]), 2 µg/mL (≈ 5.36 µM) with Escherichia coli [4] (setting [11]) and 0.03 µg/mL (≈ 0.0804 µM) in the series with Streptococcus pneumoniae [5]. The ED50 in the series on Escherichia coli [1] worked out at 19 mg/kg; in the series on Streptococcus pneumoniae [6], 0.3 mg/kg. The peak level in [7] (Cmax) was 15000 ng/mL. The AUC in the series with Mus musculus [8] was 23. For the same molecule, the “Urinary recovery (% of dose, 0-6 h)” value in the series listed under Mus musculus [9] amounted to 25%. The half-life in series [10] was determined as 52 min.
Consider `N[C@@H](C(=O)N[C@@H]1C(=O)N2C(C(=O)O)=C(Cl)CS[C@H]12)c1ccccc1.O` [CEFACLOR], for which the MIC with Haemophilus influenzae was 1 µg/mL; in the series with Enterococcus faecalis, 16 µg/mL; with Staphylococcus aureus it was 0.25 µg/mL; in the series with Klebsiella pneumoniae (setting [12]) it was 1 µg/mL; with Proteus mirabilis (setting [13]), 0.25 µg/mL; with Streptococcus pyogenes, 0.25 µg/mL. Moreover, the MIC in the series with Escherichia coli [4] (setting [11]) amounted to 1 µg/mL; in the series with Streptococcus pneumoniae [5], 0.5 µg/mL.
Turning to `C/C=C/C1=C(C(=O)O)N2C(=O)[C@@H](NC(=O)[C@H](N)c3ccc(O)cc3)[C@H]2SC1.O` (relative stereo; 56) [CEFPROZIL, (E)-], the MIC with Haemophilus influenzae worked out at 2 µg/mL; in the series with Enterococcus faecalis, 2 µg/mL; in the series with Staphylococcus aureus, 0.13 µg/mL; in the series on Escherichia coli [2], 2 µg/mL; against Klebsiella pneumoniae, 2 µg/mL; with Proteus mirabilis it was 0.25 µg/mL. The MIC turned out to be 0.016 µg/mL in the series with Streptococcus pyogenes, 0.016 µg/mL in the series on Streptococcus pneumoniae [3], 1 µg/mL against Escherichia coli [4] and 0.03 µg/mL in the series with Streptococcus pneumoniae [5]. The ED50 with Escherichia coli [1] amounted to 1.2 mg/kg; with Streptococcus pneumoniae [6] it was 0.4 mg/kg. The Cmax in [7] stood at 46000 ng/mL. In the series on Mus musculus [8], this molecule yielded an AUC of 42. Moreover, in the series listed under Mus musculus [9], the “Urinary recovery (% of dose, 0-6 h)” value came out at 85%. This molecule also gave a half-life in [10] of 29 min.

The values above are taken from ChEMBL document CHEMBL1124257, “An examination of O-2-isocephems as orally absorbable antibiotics” (J Med Chem, 1988).
